{"source": "paper PMC4059944", "about": "(Nature, 2014)", "molecules": {"B1": {"name": "Pol1NTD (Pol1-NTD-ProteinA: N-terminal region of Pol1, residues 1 to 351, fused to Protein A) (domain or fragment)", "chain": "MSSKSEKLEKLRKLQAARNGTSIDDYEGDESDGDRIYDEIDEKEYRARKRQELLHDDFVVDDDGVGYVDRGVEEDWREVDNSSSDEDTGNLASKDSKRKKNIKREKDHQITDMLRTQHSKSTLLAHAKKSQKKSIPIDNFDDILGEFESGEVEKPNILLPSKLRENLNSSPTSEFKSSIKRVNGNDESSHDAGISKKVKIDPDSSTDKYLEIESSPLKLQSRKLRYANDVQDLLDDVENSPVVATKRQNVLQDTLLANPPSAQSLADEEDDEDSDEDIILKRRTMRSVTTTRRVNIDSRSNPSTSPFVTAPGTPIGIKGLTPSKSLQSNTDVATLAVNVKKEDVVDPETDT"}, "B2": {"name": "Ctf4 N-terminal deletion (Ctf4CTD, aa 461-927) (domain or fragment)", "chain": "THSFPISLANTGKFRYMPFSPAGTPFGFTDRRYLTMNEVGYVSTVKNSEQYSITVSFFDVGRFREYHFEDLFGYDLCFLNEKGTLFGQSKTGQIQYRPHDSIHSNWTKIIPLQAGERITSVAATPVRVIVGTSLGYFRSFNQFGVPFAVEKTSPIVALTAQNYRVFSVHYSQFHGLSYSLSELGTSSKRYYKRECPLPMSLPNINSDMKKDANLDYYNFNPMGIKSLFFSSYGDPCIFGSDNTLLLLSKWRSPEESKWLPILDSNMEIWKMSGGKETTDIHVWPLALAYDTLNCILVKGKHIWPEFPLPLPSEMEIRMPVFVKSKLLEENKAILNKKNEIGADTEAEEGEEDKEIQIPVSMAAEEEYLRSKVLSELLTDTLENDGEMYGNENEVLAALNGAYDKALLRLFASACSDQNVEKALSLAHELKQDRALTAAVKISERAELPSLVKKINNIREARYEQQLK"}, "B3": {"name": "Ctf4: full-length yeast Ctf4 protein (protein)", "chain": "MVSVIDKLVFDFGGKTLVSLAPDNNTLCVANKNGLTKILKTNNPEEEPETLDSSKLVSSIKCYSNSHFLMTTMQGDALRYNIDSSQEELLARFALPLRDCCVIHSGKMAVFGGDDLELILLELDDETHKKHAIKIDEQVSQISYNSQMNILAVSMINGKVQIFSLTSTIPNKVHELNDYIVANSYDDTHRDKILSNMMDDIDKDNDNDLSETADPDENNVADPEFCAANRICTRVAWHPKGLHFALPCADDTVKIFSIKGYSLQKTLSTNLSSTKAHFIDLQFDPLRGTYIAAVDLNNKLTVWNWETSEIHYTREFKRKITNIAWKIQADSKTLDLVLGTWSGSIAIVQNLAESVVSNIPDQSVAESSTKHGLFVDSESDLENLEGNDDINKSDKLFSDITQEANAEDVFTQTHDGPSGLSEKRKYNFEDEEDFIDDDDGAGYISGKKPHNEHSYSRVHKTHSFPISLANTGKFRYMPFSPAGTPFGFTDRRYLTMNEVGYVSTVKNSEQYSITVSFFDVGRFREYHFEDLFGYDLCFLNEKGTLFGQSKTGQIQYRPHDSIHSNWTKIIPLQAGERITSVAATPVRVIVGTSLGYFRSFNQFGVPFAVEKTSPIVALTAQNYRVFSVHYSQFHGLSYSLSELGTSSKRYYKRECPLPMSLPNINSDMKKDANLDYYNFNPMGIKSLFFSSYGDPCIFGSDNTLLLLSKWRSPEESKWLPILDSNMEIWKMSGGKETTDIHVWPLALAYDTLNCILVKGKHIWPEFPLPLPSEMEIRMPVFVKSKLLEENKAILNKKNEIGADTEAEEGEEDKEIQIPVSMAAEEEYLRSKVLSELLTDTLENDGEMYGNENEVLAALNGAYDKALLRLFASACSDQNVEKALSLAHELKQDRALTAAVKISERAELPSLVKKINNIREARYEQQLK"}}, "key": {"Ctf4CTD [1]": {"system": "Ctf4CTD", "assay": "Fluorescence polarization", "type": "binding, yeast (S. cerevisiae)", "settings": "fluorescence anisotropy, 25°C, 20 mM HEPES pH 7.2, 140 mM KCl, 5% (w/v) glycerol; 40 nM (Sld5) or 50 nM (Pol1) fluorescein-labeled peptide; mean of three independent experiments"}, "Ctf4CTD [2]": {"system": "Ctf4CTD", "assay": "X-ray crystallography of Ctf4CTD crystals soaked with peptide", "type": "binding, yeast (S. cerevisiae)", "settings": "soaked 24 hours at 19 °C"}, "Ctf4CTD trimer": {"system": "Ctf4CTD trimer", "assay": "Single-particle electron microscopy of Ctf4CTD complexes", "type": "binding, yeast (S. cerevisiae)"}, "[3]": {"biological_target": "B2", "assay": "negative-stain single-particle electron microscopy"}, "[4]": {"biological_target": "T1, Ctf4CTD (yeast Ctf4 amino acids 471 to 927) (S. cerevisiae, UniProt Q01454 471-927)", "T1 sequence": "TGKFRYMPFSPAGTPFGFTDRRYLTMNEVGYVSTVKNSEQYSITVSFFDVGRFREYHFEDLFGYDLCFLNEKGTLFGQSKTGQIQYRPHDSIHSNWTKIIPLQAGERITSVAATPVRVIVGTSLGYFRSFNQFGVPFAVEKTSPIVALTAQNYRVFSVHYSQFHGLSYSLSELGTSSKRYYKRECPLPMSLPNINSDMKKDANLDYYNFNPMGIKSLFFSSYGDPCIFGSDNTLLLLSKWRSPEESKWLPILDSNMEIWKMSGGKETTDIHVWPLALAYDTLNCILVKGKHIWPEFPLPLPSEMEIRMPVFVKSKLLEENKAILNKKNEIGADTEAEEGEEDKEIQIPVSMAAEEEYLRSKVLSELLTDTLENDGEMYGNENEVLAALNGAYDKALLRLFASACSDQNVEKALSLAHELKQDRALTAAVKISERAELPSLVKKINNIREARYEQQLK", "assay": "pull-down"}, "[5]": {"biological_target": "T1, Ctf4CTD (yeast Ctf4 amino acids 471 to …)", "assay": "native MS"}, "[6]": {"biological_target": "the molecule itself", "assay": "negative-stain single-particle electron microscopy"}, "[7]": {"biological_target": "T2, GINSPsf1ΔC (Strep III-tagged, for electron microscopy) (S. cerevisiae, UniProt Q12146 1-194; Q12488 1-164; P40359 1-213; Q03406 1-294)", "T2 sequence 1": "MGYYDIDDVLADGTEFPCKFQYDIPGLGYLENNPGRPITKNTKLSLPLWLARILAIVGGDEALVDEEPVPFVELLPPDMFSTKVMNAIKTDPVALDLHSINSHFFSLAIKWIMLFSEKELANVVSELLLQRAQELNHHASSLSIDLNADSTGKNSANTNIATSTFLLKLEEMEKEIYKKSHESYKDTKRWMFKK", "T2 sequence 2": "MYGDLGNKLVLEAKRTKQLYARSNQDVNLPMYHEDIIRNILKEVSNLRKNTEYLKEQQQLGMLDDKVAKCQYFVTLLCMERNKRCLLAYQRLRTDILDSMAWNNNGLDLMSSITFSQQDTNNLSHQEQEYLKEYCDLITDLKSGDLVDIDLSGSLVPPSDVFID", "T2 sequence 3": "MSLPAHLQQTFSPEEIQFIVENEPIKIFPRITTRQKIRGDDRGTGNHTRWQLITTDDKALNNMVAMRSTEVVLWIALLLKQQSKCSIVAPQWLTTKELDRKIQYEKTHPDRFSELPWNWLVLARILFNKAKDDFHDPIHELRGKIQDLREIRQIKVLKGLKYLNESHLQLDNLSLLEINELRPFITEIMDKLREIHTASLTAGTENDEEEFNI", "T2 sequence 4": "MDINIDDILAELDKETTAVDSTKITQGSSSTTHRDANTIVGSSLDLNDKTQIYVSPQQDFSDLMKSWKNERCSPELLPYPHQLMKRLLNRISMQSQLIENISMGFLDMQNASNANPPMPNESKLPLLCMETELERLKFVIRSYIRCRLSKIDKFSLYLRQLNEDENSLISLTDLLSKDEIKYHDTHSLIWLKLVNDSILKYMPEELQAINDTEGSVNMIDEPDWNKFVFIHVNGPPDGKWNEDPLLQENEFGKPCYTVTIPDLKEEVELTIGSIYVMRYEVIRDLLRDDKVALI", "assay": "negative-stain single-particle electron microscopy"}, "CMG helicase": {"system": "CMG helicase", "settings": "yeast cells; cited from earlier work"}, "[8]": {"assay": "Multi-angle laser scattering", "type": "physicochemical, yeast (S. cerevisiae)", "settings": "size exclusion chromatography - MALS", "outline": "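Recombinant His-tagged full-length yeast Ctf4, expressed in E. coli BL21(DE3)-CodonPlus (1 mM IPTG, 37°C, 2 h), purified by Ni-NTA, Mono Q ion exchange and Superdex 200 gel filtration. About 100 μg loaded onto an HPLC size-exclusion column equilibrated in 150 mM NaCl, 20 mM Tris pH 8.0, 1 mM DTT. Eluate read by 8-angle light scattering and refractive index detectors.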"}}, "note": "Where “and” joins values, the source holds several entries; their conditions need not be identical. Equal values may be shown once.", "data": [{"molecule": "1- MDINIDDILAELDKETTAV -19 [Ctf4-binding sequence of Sld5]", "values": [{"measurement": "tighter association with Ctf4 compared to Pol1 (fold)", "setting": "Ctf4CTD [1]", "result": "~ 5 fold"}]}, {"molecule": "137-IDNFDDILGEFES-149 [Pol1 peptide]", "values": [{"measurement": "occupancy of binding sites in Ctf4CTD trimer crystal", "setting": "Ctf4CTD [2]; open crystal form", "result": "occupies each of the two binding sites available in this crystal form"}, {"measurement": "conformational change in helical domain of Ctf4CTD on binding", "setting": "Ctf4CTD [2]", "result": "does not induce an appreciable conformational change in the helical domain of Ctf4CTD"}]}, {"molecule": "MDINIDDILAELDKETTAV [Sld5]", "values": [{"measurement": "mode of interaction with Ctf4", "setting": "Ctf4CTD [2]; compared with Ctf4-binding motif of Pol1", "result": "near-identical mode of interaction"}]}, {"molecule": "B1", "values": [{"measurement": "Ctf4CTD - GINS - Pol1NTD complexes observed", "setting": "Ctf4CTD trimer; reconstituted hetero-assemblies, Pol1 residues 1 to 351 fused to Protein A", "result": "varied stoichiometries, with partial or full occupancy of the Ctf4 trimer"}, {"measurement": "Ctf4CTD - Pol1NTD complex observed", "setting": "Ctf4CTD trimer; reference-free class averages, box size 448 Å", "result": "ring-shaped core linked to one mobile globular density"}, {"measurement": "binding result", "setting": "[3]", "result": "binds"}]}, {"molecule": "MDINIDAILAELDKETTAVD (domain or fragment)", "note": "[GST-Sld5 (1-20) D7A]", "values": [{"measurement": "binding result", "setting": "[4]", "result": "binds"}]}, {"molecule": "MDINIDDILAELDKETTAV", "note": "[Sld5 peptide 1-MDINIDDILAELDKETTAV-19]", "values": [{"measurement": "stoichiometry N", "setting": "[5]", "result": "1 peptides per Ctf4CTD trimer and 2 peptides per Ctf4CTD trimer and 3 peptides per Ctf4CTD trimer"}]}, {"molecule": "B2", "values": [{"measurement": "stoichiometry N", "setting": "[6]", "result": 3}, {"measurement": "binding result", "setting": "[7]", "result": "binds"}]}, {"molecule": "B3", "values": [{"measurement": "salt concentration resisted by association of Ctf4 with CMG", "setting": "CMG helicase", "result": "≥ 700", "unit": "mM"}, {"measurement": "oligomeric state in solution (MALS)", "setting": "[8]", "result": "stable homotrimers in solution"}, {"measurement": "oligomeric state in solution (MALS)", "setting": "[8]; listed as full-length Ctf4", "result": "stable trimer in solution"}]}, {"molecule": "IDNFDDILGEFES", "note": "[Pol1 peptide 137-IDNFDDILGEFES-149]", "values": [{"measurement": "stoichiometry N", "setting": "[5]", "result": "1 peptides per Ctf4CTD trimer and 2 peptides per Ctf4CTD trimer and 3 peptides per Ctf4CTD trimer"}]}, {"molecule": "MDINIDDILAELDKETTAVD (domain or fragment)", "note": "[GST-Sld5 (residues 1 to 20)]", "values": [{"measurement": "binding result", "setting": "[4]", "result": "binds"}]}, {"molecule": "MDINIDDILAEADKETTAVD (domain or fragment)", "note": "[GST-Sld5 (1-20) L12A]", "values": [{"measurement": "binding result", "setting": "[4]", "result": "binds"}]}]}
